Experimental data taken from ChEMBL document CHEMBL4680218, “Design and synthesis of tripeptidyl furylketones as selective inhibitors against the β5 subunit of human 20S proteasome” (Eur J Med Chem, 2020).
Calls of active or inactive are those of the source.

How the values were obtained:
[1] = molecular target: T1, Proteasome Macropain subunit MB1 (Homo sapiens) (UniProt P28074); assay: Inhibition of chymotrypsin-like activity of human 20S proteasome beta5 subunit at 50 uM using Suc-LLVY-Glo as substrate incubated for 2 hrs followed by substrate addition and measured for 10 mins by bioluminescent assay relative to control; conditions: time 130.0 min
T1 sequence (whole entry): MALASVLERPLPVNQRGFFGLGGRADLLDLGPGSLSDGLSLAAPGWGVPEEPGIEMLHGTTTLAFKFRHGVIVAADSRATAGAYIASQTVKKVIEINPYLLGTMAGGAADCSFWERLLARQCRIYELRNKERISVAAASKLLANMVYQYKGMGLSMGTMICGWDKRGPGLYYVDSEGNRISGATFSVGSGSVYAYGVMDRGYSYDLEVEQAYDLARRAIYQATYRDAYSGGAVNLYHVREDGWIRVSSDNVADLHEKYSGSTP
Outline: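 Human constitutive 20S proteasome (1 µg/mL) was incubated with compound for 2 h at 25 °C in 10 mM HEPES pH 7.6 with 1% DMSO final. Suc-LLVY-Glo substrate was then added, and luminescence was read over 10 min. Inhibition rate was calculated against the uninhibited signal.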

[2] = molecular target: T2, Proteasome Macropain subunit MB1 (Homo sapiens, UniProt P28074); assay: Inhibition of chymotrypsin-like activity of human 20S proteasome beta5 subunit using Suc-LLVY-Glo as substrate incubated for 2 hrs followed by substrate addition and measured for 10 mins by bioluminescent assay
T2 sequence (P28074 whole entry): T1 sequence (whole entry)
Outline: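 Human constitutive 20S proteasome (1 μg/mL) was combined with compound serially diluted in 10 mM HEPES pH 7.6, with final DMSO 1% (v/v). After 2 h at 25 °C, Suc-LLVY-Glo (CT-L), Z-LRR-Glo (T-L) or Z-nLPnLD-Glo (C-L) reagent was added. Luminescence was read over 10 min, and IC50 was taken from inhibition rates.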

[3] = molecular target: T1, Proteasome Macropain subunit MB1 (Homo sapiens); assay: Reversible inhibition of human 20S proteasome beta5 subunit assessed as residual enzyme activity using Suc-LLVY-Glo as substrate preincubated for 2 hrs followed by compound washout and further incubated for 4 hrs followed by substrate addition and measured after 10 mins by bioluminescent assay relative to control
Outline: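 Human 20S proteasome (8 μg/mL) was pre-incubated with inhibitor for 2 h at 25 °C. Samples were then washed five times in assay buffer on 100 kDa cut-off centrifugal filters (14,000 g, 5 min each) and recovered. After a further 4 h at 25 °C, Suc-LLVY-Glo was added and luminescence was read after 10 min. Unwashed samples held an extra 4 h served as the standard.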

[4] = molecular target: T1, Proteasome Macropain subunit MB1 (Homo sapiens); assay: Covalent binding affinity to human 20S proteasome beta5 subunit assessed as hemi-ketal formation using H2O-MeOH as mobile phase by HPLC analysis
[5] = molecular target: T1, Proteasome Macropain subunit MB1 (Homo sapiens); assay: Binding affinity to immobilized human 20S proteasome beta 5 subunit assessed as association rate constant by SPR analysis
Outline: (§1)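 Purified human constitutive 20S proteasome was immobilised on a CM5 chip. Analyte was a 2-fold series from 25 to 1.56 µM in running buffer (10 mM phosphate, 2.7 mM KCl, 137 mM NaCl, 0.05% P20, 5% DMSO, pH 7.4). Flow was 30 µL/min, with 60 s association and 60 s dissociation. Responses were normalised by molecular weight, and kon/koff came from a 1:1 binding fit.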

[6] = molecular target: T1, Proteasome Macropain subunit MB1 (Homo sapiens); assay: Binding affinity to immobilized human 20S proteasome beta 5 subunit assessed as dissociation rate constant by SPR analysis; outline: as §1
[7] = molecular target: T2, Proteasome Macropain subunit MB1; assay: Binding affinity to immobilized human 20S proteasome beta 5 subunit by SPR analysis
Outline: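 SPR used purified human 20S proteasome coupled to a CM5 chip. Analytes were 2-fold series from 25 to 1.56 μM in PBS-P running buffer (pH 7.4, 0.05% P20) with 5% DMSO, flowed at 30 μL/min with 60 s association and 60 s dissociation. Data were normalized by molecular weight and fitted to a 1:1 Langmuir model; KD is from the rate constants.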

A-375 = assay: Cytotoxicity against human A-375 cells assessed as reduction in cell viability after 72 hrs by Cell Titer-Glo assay; assay type: functional, cell-based; conditions: A-375, 72 h
Outline: (§2)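 Cells were cultured in their respective media with 10% FBS, seeded from log phase at 1000 cells/well, and given compound after 18–24 h. After 72 h, an equal volume of CellTiter-Glo reagent was added and luminescence was read at 37 °C. IC50 came from dose-response curve fits; values are mean ± SD of three independent experiments, each in biological triplicate.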

BGC-823 = assay: Cytotoxicity against human BGC-823 cells assessed as reduction in cell viability after 72 hrs by Cell Titer-Glo assay; assay type: functional, cell-based; conditions: BGC-823, 72 h; outline: as §2
HeLa = assay: Cytotoxicity against human HeLa cells assessed as reduction in cell viability after 72 hrs by Cell Titer-Glo assay; assay type: functional, cell-based; outline: as §2
A549 = assay: Cytotoxicity against human A549 cells assessed as reduction in cell viability after 72 hrs by Cell Titer-Glo assay; assay type: functional, cell-based; conditions: A549, 72 h; outline: as §2
[8] = Cytotoxicity against human PC3M1E8 cells assessed as reduction in cell viability after 72 hrs by Cell Titer-Glo assay; assay type: functional, cell-based; conditions: PC3M1E8, 72 h; outline: as §2
HCT-116 [9] = assay: Cytotoxicity against human HCT-116 cells assessed as reduction in cell viability after 72 hrs by Cell Titer-Glo assay; assay type: functional, cell-based; conditions: HCT-116, 72 h; outline: as §2
HEK293 = assay: Cytotoxicity against human HEK293 cells assessed as reduction in cell viability after 72 hrs by Cell Titer-Glo assay; assay type: cell-based; conditions: HEK293, 72 h; outline: as §2
HT-29 = assay: Cytotoxicity against human HT-29 cells assessed as reduction in cell viability after 72 hrs by Cell Titer-Glo assay; assay type: functional, cell-based; conditions: HT-29, 72 h; outline: as §2
HCT-116 [10] = assay: Cell cycle arrest in human HCT-116 cells assessed as accumulation at G1 phase at 1 uM after 24 hrs by propidium iodide staining based flow cytometric analysis (reference value: 29%); assay type: functional
HCT-116 [11] = assay: Cell cycle arrest in human HCT-116 cells assessed as accumulation at S phase at 1 uM after 24 hrs by propidium iodide staining based flow cytometric analysis (reference value: 50%); assay type: functional
HCT-116 [12] = assay: Cell cycle arrest in human HCT-116 cells assessed as accumulation at G2/M phase at 1 uM after 24 hrs by propidium iodide staining based flow cytometric analysis (reference value: 21%); assay type: functional
[13] = Cmax in Sprague-Dawley rat at 5 mg/kg, iv measured up to 48 hrs by LC-MS/MS analysis; assay type: ADME, organism-based; design: route intravenous, dose 5 mg/kg, time <=48; conditions: in vivo
Outline: (§3)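 Male Sprague-Dawley rats, three per group, fasted 12 h, then given a single intravenous dose of 5 mg/kg in 8% ethanol, 2% Tween 80 and 90% sterile water. Blood was drawn from the venous plexus at the inner canthus into heparin tubes at 5, 15 and 30 min and at 1, 2, 4, 8, 24, 32 and 48 h. Plasma was quantified by LC-MS/MS against an internal standard.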

[14] = AUC(0 to t) in Sprague-Dawley rat at 5 mg/kg, iv measured up to 48 hrs by LC-MS/MS analysis; assay type: ADME, organism-based; design: route intravenous, dose 5 mg/kg, time <=48; conditions: in vivo; outline: as §3
[15] = Half life in Sprague-Dawley rat at 5 mg/kg, iv measured up to 48 hrs by LC-MS/MS analysis; assay type: ADME, organism-based; conditions: in vivo; outline: as §3
[16] = MRT in Sprague-Dawley rat at 5 mg/kg, iv measured up to 48 hrs by LC-MS/MS analysis; assay type: ADME, organism-based; conditions: in vivo; outline: as §3
[17] = Clearance in Sprague-Dawley rat at 5 mg/kg, iv measured up to 48 hrs by LC-MS/MS analysis; assay type: ADME, organism-based; conditions: in vivo; outline: as §3
[18] = Volume of distribution at steady state in Sprague-Dawley rat at 5 mg/kg, iv measured up to 48 hrs by LC-MS/MS analysis; assay type: ADME, organism-based; conditions: in vivo, read-out: Vdss; outline: as §3
[19] = Toxicity in BALB/c athymic nude mouse xenografted with human HCT-116 cells assessed as reduction in body weight at 10 mg/kg, iv administered twice a week for 28 days; assay type: organism-based; conditions: in vivo, 672 h, time 28 day
Outline: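 Male nude mice had 1 × 10^7 HCT-116 cells in serum-free RPMI 1640 implanted subcutaneously in the right flank. At ~300 mm³ (about day 10) they were randomized, n=3/group. Dosing was by tail vein twice weekly (D1/D4) for four weeks: 10 mg/kg in 8% ethanol/2% Tween 80/90% water, or 5 mg/kg in 10% sulfobutylether-β-cyclodextrin, 10 mmol/L citrate pH 3.5. Caliper volume (length × width²)/2 and body weight were measured twice weekly.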

[20] = molecular target: T1, Proteasome Macropain subunit MB1 (Homo sapiens); assay: Covalent binding affinity to human 20S proteasome beta5 subunit assessed as compound-tryptic digest TTTLAFKFR peptide adduct formation at 10 uM incubated for 2 hrs measured after overnight incubation with trypsin by LC-MS/MS analysis
Outline: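 Purified human 20S proteasome (4 nM) was incubated with 10 μM inhibitor for 2 h at room temperature, then quenched and denatured with acetonitrile. Trypsin (1:50) digestion ran overnight at 37 °C, followed by C18 desalting. Nano-LC-MS/MS used a 0.1% formic acid water/acetonitrile gradient. Adducts were searched against UniProt at ±10 ppm precursor and ±0.02 Da fragment tolerance, allowing 2 missed cleavages.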

[21] = molecular target: T1, Proteasome Macropain subunit MB1 (Homo sapiens); assay: Covalent binding affinity to human 20S proteasome beta5 subunit assessed as methyl hemi-ketal formation using H2O-CH3CN as mobile phase by HPLC analysis

COC[C@H](NC(=O)[C@H](CC(=O)NCC(C)(C)C)NS(=O)(=O)c1ccc(C)cc1)C(=O)N[C@@H](CC(C)C)C(=O)c1ccco1
inhibition [1]: > 50%
IC50 [2]: 180 nM
Activity [3]: < 30%
Activity [4]: 27%
Ka [5]: 4210 M⁻¹ s⁻¹
Kdiss [6]: 0.0192 s⁻¹
Kd [7]: 4800 nM
IC50 (A-375): 880 nM
IC50 (BGC-823): 770 nM
IC50 (HeLa): 670 nM
IC50 (A549): 1300 nM
IC50 [8]: 570 nM
IC50 (HCT-116 [9]): 280 nM
IC50 (HEK293): > 50000 nM
IC50 (HT-29): 730 nM
Activity (HCT-116 [10]): 9%
Activity (HCT-116 [11]): 14%
Activity (HCT-116 [12]): 77%
Cmax [13]: 2010 ng/mL
AUC(0-t) at 48 h [14]: 680 ng·h/mL
half-life [15]: 13.8 min
MRT [16]: 20.2 min
clearance [17]: 33.3 mL/min/kg
Vd [18]: 0.66 L/kg
Activity [19]: Non-Toxic
Activity [20]: inactive
Activity [21]: inactive
